Laboratory results published in ChEMBL document CHEMBL1156448, “Identification of an efficacy switch region in the ghrelin receptor responsible for interchange between agonism and inverse agonism” (J Biol Chem, 2007).

Key:
[1] = biological target: T1, Growth hormone secretagogue receptor type 1 (Homo sapiens, UniProt Q92847); test: Inverse agonist activity at human ghrelin receptor expressed in african green monkey COS7 cells assessed as constitutively stimulated inositol phosphate accumulation; format: functional, cell-based, COS-7
Target sequence in this assay (Q92847 whole entry): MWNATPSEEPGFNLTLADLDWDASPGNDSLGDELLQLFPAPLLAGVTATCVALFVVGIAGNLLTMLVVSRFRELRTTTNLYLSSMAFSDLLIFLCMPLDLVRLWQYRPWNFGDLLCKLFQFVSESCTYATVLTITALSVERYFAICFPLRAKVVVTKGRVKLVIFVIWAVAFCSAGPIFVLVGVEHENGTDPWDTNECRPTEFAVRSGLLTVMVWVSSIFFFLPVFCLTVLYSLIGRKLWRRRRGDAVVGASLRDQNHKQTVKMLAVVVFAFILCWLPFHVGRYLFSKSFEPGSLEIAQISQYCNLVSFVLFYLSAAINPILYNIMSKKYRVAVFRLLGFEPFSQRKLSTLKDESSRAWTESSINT

[2] = biological target: T2, Growth hormone secretagogue receptor type 1 (Homo sapiens, UniProt Q92847, R283Q); test: Agonist activity at human ghrelin receptor Arg6:20Gln(Arg283) mutant expressed in african green monkey COS7 cells assessed as stimulation of constitutively stimulated inositol phosphate accumulation; format: functional, cell-based, COS-7
How it was run: (§1)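 COS-7 cells transiently transfected (calcium phosphate with chloroquine, cDNA amount giving maximal basal signaling, 20 μg/75 cm2). After 1 day, labeled 24 h with 5 μCi myo-[3H]inositol. Washed in HEPES buffer pH 7.4, preincubated 30 min at 37 °C with 10 mM LiCl, then exposed to peptide concentrations for 45 min at 37 °C. Formic acid extraction, anion-exchange purification. Duplicate determinations. EC50 by nonlinear regression.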

[3] = biological target: T3, Growth hormone secretagogue receptor type 1 (Homo sapiens, UniProt Q92847, F312A); test: Agonist activity at human ghrelin receptor Phe7:09Ala(Phe312) mutant expressed in african green monkey COS7 cells assessed as stimulation of constitutively stimulated inositol phosphate accumulation; format: functional, cell-based, COS-7; how it was run: as §1
[4] = biological target: T1, Growth hormone secretagogue receptor type 1; test: Agonist activity at human ghrelin receptor Asp2:20Asn(Asp99) mutant expressed in african green monkey COS7 cells assessed as stimulation of constitutively stimulated inositol phosphate accumulation; format: functional, cell-based; conditions: cos-7; how it was run: as §1
Target sequence in this assay (Q92847 whole entry, looked up): as the sequence (Q92847 whole entry) above

[5] = biological target: T4, Growth hormone secretagogue receptor type 1 (Homo sapiens, UniProt Q92847, Q120A); test: Agonist activity at human ghrelin receptor Gln3:05Ala(Gln120) mutant expressed in african green monkey COS7 cells assessed as stimulation of constitutively stimulated inositol phosphate accumulation; format: functional, cell-based, COS-7; how it was run: as §1
[6] = biological target: T5, Growth hormone secretagogue receptor type 1 (Homo sapiens, UniProt Q92847, N305A); test: Agonist activity at human ghrelin receptor Asn7:02Ala(Asn305) mutant expressed in african green monkey COS7 cells assessed as stimulation of constitutively stimulated inositol phosphate accumulation; format: functional, cell-based, COS-7; how it was run: as §1
[7] = biological target: T6, Growth hormone secretagogue receptor type 1 (Homo sapiens, UniProt Q92847, M213A); test: Agonist activity at human ghrelin receptor Met5:05Ala(Met213) mutant expressed in african green monkey COS7 cells assessed as stimulation of constitutively stimulated inositol phosphate accumulation; format: functional, cell-based, COS-7; how it was run: as §1
[8] = biological target: T7, Growth hormone secretagogue receptor type 1 (Homo sapiens, UniProt Q92847, V216A); test: Agonist activity at human ghrelin receptor Val5:08Ala(Val216) mutant expressed in african green monkey COS7 cells assessed as stimulation of constitutively stimulated inositol phosphate accumulation; format: functional, cell-based, COS-7; how it was run: as §1
[9] = biological target: T8, Growth hormone secretagogue receptor type 1 (Homo sapiens, UniProt Q92847, E124Q); test: Agonist activity at human ghrelin receptor Glu3:09Gln(Glu124) mutant expressed in african green monkey COS7 cells assessed as stimulation of constitutively stimulated inositol phosphate accumulation; format: functional, cell-based, COS-7; how it was run: as §1
[10] = biological target: T9, Growth hormone secretagogue receptor type 1 (Homo sapiens, UniProt Q92847, F220A); test: Agonist activity at human ghrelin receptor Phe5:12Ala(Phe220) mutant expressed in african green monkey COS7 cells assessed as stimulation of constitutively stimulated inositol phosphate accumulation; format: functional, cell-based, COS-7; how it was run: as §1
[11] = biological target: T10, Growth hormone secretagogue receptor type 1 (Homo sapiens, UniProt Q92847, F119S); test: Agonist activity at human ghrelin receptor Phe3:04Ser(phe119) mutant expressed in african green monkey COS7 cells assessed as stimulation of constitutively stimulated inositol phosphate accumulation; format: functional, cell-based, COS-7; how it was run: as §1
[12] = biological target: T11, Growth hormone secretagogue receptor type 1 (Homo sapiens, UniProt Q92847, I178A); test: Agonist activity at human ghrelin receptor Ile4:20Ala(Ile178) mutant expressed in african green monkey COS7 cells assessed as stimulation of constitutively stimulated inositol phosphate accumulation; format: functional, cell-based, COS-7; how it was run: as §1
[13] = biological target: T12, Growth hormone secretagogue receptor type 1 (Homo sapiens, UniProt Q92847, S123A); test: Inverse agonist activity at human ghrelin receptor Ser3:08Ala(Ser123) mutant expressed in african green monkey COS7 cells assessed as inhibition of constitutively stimulated inositol phosphate accumulation
[14] = biological target: T1, Growth hormone secretagogue receptor type 1; test: Displacement of [35S]MK677 from human ghrelin receptor expressed in african green monkey COS7 cells; format: cell-based, COS-7
Target sequence in this assay (Q92847 whole entry): as above

[15] = biological target: T13, Growth hormone secretagogue receptor type 1 (Homo sapiens, UniProt Q92847, S217A); test: Agonist activity at human ghrelin receptor Ser5:09Ala(Ser217) mutant expressed in african green monkey COS7 cells assessed as stimulation of constitutively stimulated inositol phosphate accumulation; format: functional, cell-based, COS-7; how it was run: as §1
[16] = biological target: T14, Growth hormone secretagogue receptor type 1 (Homo sapiens, UniProt Q92847, S174A); test: Agonist activity at human ghrelin receptor Ser4:16Ala(Ser174) mutant expressed in african green monkey COS7 cells assessed as stimulation of constitutively stimulated inositol phosphate accumulation; format: functional, cell-based, COS-7; how it was run: as §1
[17] = biological target: T15, Growth hormone secretagogue receptor type 1 (Homo sapiens, UniProt Q92847, D99K); test: Agonist activity at human ghrelin receptor Asp2:20Lys(Asp99) mutant expressed in african green monkey COS7 cells assessed as stimulation of constitutively stimulated inositol phosphate accumulation; format: functional, cell-based, COS-7; how it was run: as §1
[18] = biological target: Growth hormone secretagogue receptor type 1 (Homo sapiens, UniProt Q92847, F279A); test: Agonist activity at human ghrelin receptor Phe6:16Ala(Phe279) mutant expressed in african green monkey COS7 cells assessed as stimulation of constitutively stimulated inositol phosphate accumulation; format: functional, cell-based, COS-7; how it was run: as §1
[19] = biological target: T1, Growth hormone secretagogue receptor type 1; test: Agonist activity at human ghrelin receptor Phe7:06Leu(Phe306) mutant expressed in african green monkey COS7 cells assessed as stimulation of constitutively stimulated inositol phosphate accumulation; format: functional, cell-based; conditions: cos-7; how it was run: as §1
Target sequence in this assay (Q92847 whole entry, looked up): as the sequence (Q92847 whole entry) above

[20] = biological target: T1, Growth hormone secretagogue receptor type 1; test: Agonist activity at human wild type ghrelin receptor expressed in african green monkey COS7 cells assessed as stimulation of constitutively stimulated inositol phosphate accumulation; format: functional, cell-based, COS-7; how it was run: as §1
Target sequence in this assay (Q92847 whole entry): as above

[21] = biological target: T6, Growth hormone secretagogue receptor type 1; test: Inverse agonist activity at human ghrelin receptor Met5:05Ala(Met213) mutant expressed in african green monkey COS7 cells assessed as inhibition of constitutively stimulated inositol phosphate accumulation; format: functional, cell-based, COS-7
How it was run: (§2)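 COS-7 cells transiently transfected (calcium phosphate with chloroquine; receptor cDNA 20 μg/75 cm2, the amount giving maximal basal signaling), labelled one day later for 24 h with 5 μCi myo-[3H]inositol. Preincubated in HEPES buffer pH 7.4 with 10 mm LiCl, 30 min at 37 °C, then exposed to various peptide concentrations, 45 min at 37 °C. Inositol phosphates recovered on anion-exchange resin; duplicates; EC50 by nonlinear regression.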

[22] = biological target: T12, Growth hormone secretagogue receptor type 1; test: Inverse agonist activity at human ghrelin receptor Ser3:08Ala(Ser123) mutant expressed in african green monkey COS7 cells assessed as inhibition of constitutively stimulated inositol phosphate accumulation; format: functional, cell-based, COS-7; how it was run: as §2
[23] = biological target: T1, Growth hormone secretagogue receptor type 1; test: Inverse agonist activity at human ghrelin receptor Phe7:06Leu(Phe306) mutant expressed in african green monkey COS7 cells assessed as inhibition of constitutively stimulated inositol phosphate accumulation; format: functional, cell-based; conditions: cos-7; how it was run: as §2
Target sequence in this assay (Q92847 whole entry, looked up): as the sequence (Q92847 whole entry) above

[24] = biological target: T3, Growth hormone secretagogue receptor type 1; test: Inverse agonist activity at human ghrelin receptor Phe7:09Ala(Phe312) mutant expressed in african green monkey COS7 cells assessed as inhibition of constitutively stimulated inositol phosphate accumulation; format: functional, cell-based, COS-7; how it was run: as §2
[25] = biological target: T1, Growth hormone secretagogue receptor type 1; test: Inverse agonist activity at human wild type ghrelin receptor expressed in african green monkey COS7 cells assessed as inhibition of constitutively stimulated inositol phosphate accumulation; format: functional, cell-based, COS-7; how it was run: as §2
Target sequence in this assay (Q92847 whole entry): as above

[26] = biological target: T2, Growth hormone secretagogue receptor type 1; test: Inverse agonist activity at human ghrelin receptor Arg6:20Gln(Arg283) mutant expressed in african green monkey COS7 cells assessed as inhibition of constitutively stimulated inositol phosphate accumulation; format: functional, cell-based, COS-7; how it was run: as §2
[27] = biological target: T8, Growth hormone secretagogue receptor type 1; test: Inverse agonist activity at human ghrelin receptor Glu3:09Gln(Glu124) mutant expressed in african green monkey COS7 cells assessed as inhibition of constitutively stimulated inositol phosphate accumulation; format: functional, cell-based, COS-7; how it was run: as §2
[28] = biological target: T5, Growth hormone secretagogue receptor type 1; test: Inverse agonist activity at human ghrelin receptor Asn7:02Ala(Asn305) mutant expressed in african green monkey COS7 cells assessed as inhibition of constitutively stimulated inositol phosphate accumulation; format: functional, cell-based, COS-7; how it was run: as §2
[29] = biological target: T13, Growth hormone secretagogue receptor type 1; test: Inverse agonist activity at human ghrelin receptor Ser5:09Ala(Ser217) mutant expressed in african green monkey COS7 cells assessed as inhibition of constitutively stimulated inositol phosphate accumulation; format: functional, cell-based, COS-7; how it was run: as §2
[30] = biological target: T15, Growth hormone secretagogue receptor type 1; test: Agonist activity at human ghrelin receptor Asp2:20Lys(Asp99) mutant expressed in african green monkey COS7 cells assessed as inhibition of inositol phosphate accumulation; format: functional, cell-based, COS-7; how it was run: as §2
[31] = biological target: T11, Growth hormone secretagogue receptor type 1; test: Agonist activity at human ghrelin receptor Ile4:20Ala(Ile178) mutant expressed in african green monkey COS7 cells assessed as stimulation of constitutively stimulated inositol phosphate accumulation
[32] = biological target: T7, Growth hormone secretagogue receptor type 1; test: Inverse agonist activity at human ghrelin receptor Val5:08Ala(Val216) mutant expressed in african green monkey COS7 cells assessed as inhibition of constitutively stimulated inositol phosphate accumulation; format: functional, cell-based, COS-7; how it was run: as §2
[33] = biological target: T1, Growth hormone secretagogue receptor type 1; test: Agonist activity at human ghrelin receptor Asp2:20Asn(Asp99) mutant expressed in african green monkey COS7 cells assessed as inhibition of inositol phosphate accumulation; format: functional, cell-based; conditions: cos-7; how it was run: as §2
Target sequence in this assay (Q92847 whole entry, looked up): as the sequence (Q92847 whole entry) above

[34] = biological target: T10, Growth hormone secretagogue receptor type 1; test: Agonist activity at human ghrelin receptor Phe3:04Ser(phe119) mutant expressed in african green monkey COS7 cells assessed as stimulation of constitutively stimulated inositol phosphate accumulation
[35] = biological target: T4, Growth hormone secretagogue receptor type 1; test: Inverse agonist activity at human ghrelin receptor Gln3:05Ala(Gln120) mutant expressed in african green monkey COS7 cells assessed as inhibition of constitutively stimulated inositol phosphate accumulation; format: functional, cell-based, COS-7; how it was run: as §2
[36] = biological target: T14, Growth hormone secretagogue receptor type 1; test: Inverse agonist activity at human ghrelin receptor Ser4:16Ala(Ser174) mutant expressed in african green monkey COS7 cells assessed as inhibition of constitutively stimulated inositol phosphate accumulation; format: functional, cell-based, COS-7; how it was run: as §2
[37] = biological target: T9, Growth hormone secretagogue receptor type 1; test: Inverse agonist activity at human ghrelin receptor Phe5:12Ala(Phe220) mutant expressed in african green monkey COS7 cells assessed as inhibition of constitutively stimulated inositol phosphate accumulation; format: functional, cell-based, COS-7; how it was run: as §2

T7 sequence (Q92847 whole entry V216A): as the sequence (Q92847 whole entry) above, with V216A counted along it
T11 sequence (Q92847 whole entry I178A): as the sequence (Q92847 whole entry) above, with I178A counted along it
T8 sequence (Q92847 whole entry E124Q): as the sequence (Q92847 whole entry) above, with E124Q counted along it
T15 sequence (Q92847 whole entry D99K): as the sequence (Q92847 whole entry) above, with D99K counted along it
T5 sequence (Q92847 whole entry N305A): as the sequence (Q92847 whole entry) above, with N305A counted along it
T9 sequence (Q92847 whole entry F220A): as the sequence (Q92847 whole entry) above, with F220A counted along it
T2 sequence (Q92847 whole entry R283Q): as the sequence (Q92847 whole entry) above, with R283Q counted along it
T13 sequence (Q92847 whole entry S217A): as the sequence (Q92847 whole entry) above, with S217A counted along it
T10 sequence (Q92847 whole entry F119S): as the sequence (Q92847 whole entry) above, with F119S counted along it
T14 sequence (Q92847 whole entry S174A): as the sequence (Q92847 whole entry) above, with S174A counted along it
T4 sequence (Q92847 whole entry Q120A): as the sequence (Q92847 whole entry) above, with Q120A counted along it
T3 sequence (Q92847 whole entry F312A): as the sequence (Q92847 whole entry) above, with F312A counted along it
T12 sequence (Q92847 whole entry S123A): as the sequence (Q92847 whole entry) above, with S123A counted along it
T6 sequence (Q92847 whole entry M213A): as the sequence (Q92847 whole entry) above, with M213A counted along it
Sequence of Growth hormone secretagogue receptor type 1 (Homo sapiens, UniProt Q92847, F279A) (Q92847 whole entry F279A): as the sequence (Q92847 whole entry) above, with F279A counted along it

In the case of `CC(C)C[C@H](NC(=O)[C@H](CC(C)C)NC(=O)[C@@H](Cc1c[nH]c2ccccc12)NC(=O)[C@H](Cc1ccccc1)NC(=O)[C@@H](Cc1c[nH]c2ccccc12)NC(=O)[C@H](C)N)C(N)=O`, the IC50 [1] is reported as 15 nM, the IC50 [2] is reported as > 1000 nM and the IC50 [3] is reported as > 1000 nM. The IC50 [4] was > 1000 nM, the IC50 [5] was > 1000 nM and the IC50 [6] was 15 nM. The IC50 [7] was 0.35 nM, the IC50 [8] was > 1000 nM and the IC50 [9] was > 1000 nM. For the same molecule, the IC50 [10] was > 1000 nM, the IC50 [11] was 41 nM and the IC50 [12] was 160 nM. The IC50 [13] was 28 nM, the IC50 [14] was 53 nM and the IC50 [15] was 14 nM. The IC50 [16] was 6.1 nM, the IC50 [17] was > 1000 nM and the IC50 [18] was > 1000 nM. The IC50 [19] was 81 nM and the IC50 [20] was 15 nM.
With `CC(C)C[C@H](NC(=O)[C@H](CC(C)C)NC(=O)[C@@H](Cc1c[nH]c2ccccc12)NC(=O)[C@H](Cc1ccccc1)NC(=O)[C@@H](Cc1c[nH]c2ccccc12)NC(=O)[C@@H](N)CCCCN)C(N)=O` the IC50 [1] was 36 nM, the IC50 [21] was 29 nM and the IC50 [22] was 21 nM. The IC50 [23] was > 1000 nM, the IC50 [24] was > 1000 nM and the IC50 [25] was 32 nM. For the same molecule, the IC50 [26] was > 1000 nM, the IC50 [27] was > 1000 nM and the IC50 [28] was 61 nM. For the same molecule, the IC50 [29] was 83 nM, the IC50 [30] was > 1000 nM and the EC50 [31] was 43 nM. The IC50 [14] was 13 nM, the IC50 [32] was 27 nM and the IC50 [33] was > 1000 nM. For the same molecule, the EC50 [34] was 60 nM, the IC50 [35] was > 1000 nM and the IC50 [36] was 2.6 nM. For the same molecule, the IC50 [37] was 19 nM.
